Experimental data as given in ChEMBL document CHEMBL1158573, “Cytotoxic and NF-kappaB inhibitory constituents of Artocarpus rigida” (J Nat Prod, 2010).
Activity calls are given as the source filed them. No cut-off for these calls is given here.

What was measured:
[1] = target: T1, Nuclear factor NF-kappa-B p105 subunit (Homo sapiens) (UniProt P19838); experiment: Inhibition of NFkappa p50 isolated from nuclear extract of human HeLa cells assessed as blockade of binding to biotinylated consesus sequence by chemiluminescence assay; assay type: cell-free
T1 sequence (whole entry): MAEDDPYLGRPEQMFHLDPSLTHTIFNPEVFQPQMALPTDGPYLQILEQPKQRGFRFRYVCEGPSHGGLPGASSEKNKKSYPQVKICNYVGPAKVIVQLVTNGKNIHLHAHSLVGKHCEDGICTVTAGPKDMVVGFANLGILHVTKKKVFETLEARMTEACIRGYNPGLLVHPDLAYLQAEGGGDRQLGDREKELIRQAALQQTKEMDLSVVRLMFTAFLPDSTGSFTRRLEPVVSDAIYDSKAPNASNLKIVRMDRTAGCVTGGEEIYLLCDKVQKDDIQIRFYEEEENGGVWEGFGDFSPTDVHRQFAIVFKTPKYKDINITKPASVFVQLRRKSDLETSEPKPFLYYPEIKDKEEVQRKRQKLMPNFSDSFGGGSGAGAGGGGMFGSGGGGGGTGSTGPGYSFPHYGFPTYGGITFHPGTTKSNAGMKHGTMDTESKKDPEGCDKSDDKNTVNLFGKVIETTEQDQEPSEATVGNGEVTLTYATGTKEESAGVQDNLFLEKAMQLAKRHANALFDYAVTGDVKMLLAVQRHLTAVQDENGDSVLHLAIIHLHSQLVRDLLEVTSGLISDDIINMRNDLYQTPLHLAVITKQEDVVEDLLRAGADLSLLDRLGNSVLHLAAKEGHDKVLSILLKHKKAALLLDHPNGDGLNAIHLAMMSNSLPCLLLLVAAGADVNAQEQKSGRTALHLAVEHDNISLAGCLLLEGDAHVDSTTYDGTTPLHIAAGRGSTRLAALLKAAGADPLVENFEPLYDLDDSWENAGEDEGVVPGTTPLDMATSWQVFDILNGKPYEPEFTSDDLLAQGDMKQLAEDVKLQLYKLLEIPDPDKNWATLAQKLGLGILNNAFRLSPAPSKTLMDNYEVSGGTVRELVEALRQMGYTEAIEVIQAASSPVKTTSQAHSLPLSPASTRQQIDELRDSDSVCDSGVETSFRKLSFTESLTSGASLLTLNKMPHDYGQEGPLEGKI
Summary of the method: (§1)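 ELISA-format transcription factor assay. HeLa nuclear extract was treated with samples, and activated p50 or p65 bound to a biotinylated consensus sequence was detected by chemiluminescence on a plate reader. IC50 reported in μM.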

HT-29 = experiment: Cytotoxicity against human HT-29 cells after 3 days by SRB assay; assay type: functional; conditions: for EC50: HT-29, 72 h, read-out: ED50 (the source's name)
Summary of the method: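 HT-29 colon cancer cells, trypsinized and seeded in 96-well plates, treated with compounds in DMSO (DMSO as negative control). Incubated 3 days at 37 °C, 5% CO2, then fixed, 30 min at room temperature, washed, dried overnight, stained with sulforhodamine B. Dye solubilized in tris-base buffer, absorbance read at 515 nm. Cytotoxicity calculated versus DMSO control, reported as ED50 (μM). Paclitaxel as positive control.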

[2] = target: Transcription factor p65 (Homo sapiens) (UniProt Q04206); experiment: Inhibition of NFkappa p65 isolated from nuclear extract of human HeLa cells assessed as blockade of binding to biotinylated consesus sequence by chemiluminescence assay; assay type: cell-free; summary of the method: as §1
Chain of Transcription factor p65 (Homo sapiens) (Q04206 whole entry): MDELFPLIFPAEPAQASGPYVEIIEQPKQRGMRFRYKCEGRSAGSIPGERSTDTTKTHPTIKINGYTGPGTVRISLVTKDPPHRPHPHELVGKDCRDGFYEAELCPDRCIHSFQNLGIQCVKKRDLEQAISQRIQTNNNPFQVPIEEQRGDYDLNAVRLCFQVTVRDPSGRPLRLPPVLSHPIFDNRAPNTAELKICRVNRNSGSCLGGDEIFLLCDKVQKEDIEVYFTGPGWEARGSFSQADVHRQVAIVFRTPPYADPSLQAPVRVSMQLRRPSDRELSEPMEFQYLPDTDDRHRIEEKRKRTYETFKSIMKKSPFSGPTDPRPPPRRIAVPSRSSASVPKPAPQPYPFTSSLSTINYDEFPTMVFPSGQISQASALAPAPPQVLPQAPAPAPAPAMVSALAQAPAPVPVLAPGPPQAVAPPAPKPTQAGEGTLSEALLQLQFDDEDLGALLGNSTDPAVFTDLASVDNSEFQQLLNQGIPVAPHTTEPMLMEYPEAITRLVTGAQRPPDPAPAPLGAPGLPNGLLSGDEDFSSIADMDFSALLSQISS

Compound	Activity [1]	Activity (HT-29)	Activity [2]	EC50 (HT-29)
C[C@H]1[C@H](C)CC[C@]2(C(=O)O)CC[C@]3(C)C(=CC[C@@H]4[C@@]5(C)CC[C@H](O)C(C)(C)[C@@H]5CC[C@]43C)[C@H]12	inactive	inactive	inactive	
C=C(C)c1cc2c(=O)c3c(O)c(CC=C(C)C)c(O)cc3oc2c2c1C(=O)C(O)=C(CC=C(C)C)C2=O [ARTORIGIDIN C]				> 10 µM
CC(C)=CCc1c(O)cc2oc3c(cc4c5c(c(O)c(CC=C(C)C)c(O)c53)OC4(C)C)c(=O)c2c1O	inactive	inactive	inactive	
CC(=O)O[C@H]1C(=O)[C@@]2(C)[C@H]([C@H](OC(=O)c3ccccc3)[C@]3(O)C[C@H](OC(=O)[C@H](O)[C@@H](NC(=O)c4ccccc4)c4ccccc4)C(C)=C1C3(C)C)[C@]1(OC(C)=O)CO[C@@H]1C[C@@H]2O [PACLITAXEL]				0.0001 µM
COc1cc(O)c2c(=O)c3cc4c5c(c(O)cc(O)c5c3oc2c1)OC4(C)C	inactive	inactive	inactive	
C=C(C)c1cc2c(=O)c3c(O)c(CC=C(C)C)c(O)cc3oc2c2c(O)c3c(c(O)c12)OC(C)(C)C=C3	inactive	inactive	inactive	
C=C(C)[C@H]1Cc2c(oc3c4c(cc(O)c3c2=O)OC(C)(C)C=C4)-c2c(O)cc(O)c(O)c21 [ARTOBILOXANTHONE]				> 10 µM
CC1(C)C=Cc2cc3c(cc2O1)Oc1cc(O)ccc1C(O)=C3 [ARTORISTILBENE]				10.7 µM
C=C(C)[C@@H]1CC[C@]2(C(=O)O)CC[C@]3(C)[C@H](CC[C@@H]4[C@@]5(C)CC[C@H](O)C(C)(C)[C@@H]5CC[C@]43C)[C@@H]12	inactive	inactive	inactive	
